Data as given in ChEMBL document CHEMBL4177526, “Discovery and structure activity relationship of the first potent cryptosporidium FIKK kinase inhibitor” (Bioorg Med Chem, 2017).

Experiments:
[1] = biological target: Phosphorylase b kinase gamma catalytic chain, skeletal muscle/heart isoform (Homo sapiens) (UniProt Q16816); experiment: Inhibition of human PHKgamma1 (2 to 297 residues) assessed as residual activity at 500 nM in presence of 33P-ATP by filter binding assay relative to control
[2] = biological target: Serine/threonine-protein kinase BRSK2 (Homo sapiens) (UniProt Q8IWQ3); experiment: Inhibition of human BRSK2 (2 to 674 residues) assessed as residual activity at 500 nM in presence of 33P-ATP by filter binding assay relative to control
[3] = Inhibition of recombinant Cryptosporidium parvum FIKK using RRRAPSFYRK peptide as substrate by NADH coupled LDH-PK ATPase assay
[4] = biological target: Serine/threonine-protein kinase MARK2 (Homo sapiens) (UniProt Q7KZI7); experiment: Inhibition of human MARK2 (2 to 691 residues) assessed as residual activity at 500 nM in presence of 33P-ATP by filter binding assay relative to control
[5] = biological target: Tyrosine-protein kinase SYK (Homo sapiens) (UniProt P43405); experiment: Inhibition of human SYK (1 to 635 residues) assessed as residual activity at 500 nM in presence of 33P-ATP by filter binding assay relative to control
[6] = biological target: Calcium/calmodulin-dependent protein kinase kinase 2 (Homo sapiens) (UniProt Q96RR4); experiment: Inhibition of human CAMKKbeta (1 to 541 residues) assessed as residual activity at 500 nM in presence of 33P-ATP by filter binding assay relative to control
Calcium/calmodulin-dependent protein kinase kinase 2 (Homo sapiens), sequence (Q96RR4 2-588 limits assumed): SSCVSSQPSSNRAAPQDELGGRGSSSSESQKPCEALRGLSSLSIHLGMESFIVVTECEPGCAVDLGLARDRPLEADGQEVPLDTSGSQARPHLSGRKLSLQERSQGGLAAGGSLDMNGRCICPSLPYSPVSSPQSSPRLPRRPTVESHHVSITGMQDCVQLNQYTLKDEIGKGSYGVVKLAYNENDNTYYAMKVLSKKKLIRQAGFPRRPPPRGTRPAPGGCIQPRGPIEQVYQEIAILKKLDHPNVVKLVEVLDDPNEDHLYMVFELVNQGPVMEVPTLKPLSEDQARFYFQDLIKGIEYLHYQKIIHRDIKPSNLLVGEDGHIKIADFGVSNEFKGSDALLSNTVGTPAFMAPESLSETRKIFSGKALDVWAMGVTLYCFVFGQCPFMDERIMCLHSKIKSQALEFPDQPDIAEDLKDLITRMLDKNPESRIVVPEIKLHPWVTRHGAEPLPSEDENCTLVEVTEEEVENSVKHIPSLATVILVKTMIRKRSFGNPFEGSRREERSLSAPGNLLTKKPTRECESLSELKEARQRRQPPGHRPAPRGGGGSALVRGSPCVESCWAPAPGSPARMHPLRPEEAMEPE

[7] = biological target: Serine/threonine-protein kinase N2 (Homo sapiens) (UniProt Q16513); experiment: Inhibition of human PRK2 (501 to 984 residues) assessed as residual activity at 500 nM in presence of 33P-ATP by filter binding assay relative to control
[8] = biological target: Tyrosine-protein kinase ABL1 (Homo sapiens) (UniProt P00519); experiment: Inhibition of human ABL (118 to 535 residues) assessed as residual activity at 500 nM in presence of 33P-ATP by filter binding assay relative to control
Tyrosine-protein kinase ABL1 (Homo sapiens), sequence (P00519 whole entry, the tested form may be a part): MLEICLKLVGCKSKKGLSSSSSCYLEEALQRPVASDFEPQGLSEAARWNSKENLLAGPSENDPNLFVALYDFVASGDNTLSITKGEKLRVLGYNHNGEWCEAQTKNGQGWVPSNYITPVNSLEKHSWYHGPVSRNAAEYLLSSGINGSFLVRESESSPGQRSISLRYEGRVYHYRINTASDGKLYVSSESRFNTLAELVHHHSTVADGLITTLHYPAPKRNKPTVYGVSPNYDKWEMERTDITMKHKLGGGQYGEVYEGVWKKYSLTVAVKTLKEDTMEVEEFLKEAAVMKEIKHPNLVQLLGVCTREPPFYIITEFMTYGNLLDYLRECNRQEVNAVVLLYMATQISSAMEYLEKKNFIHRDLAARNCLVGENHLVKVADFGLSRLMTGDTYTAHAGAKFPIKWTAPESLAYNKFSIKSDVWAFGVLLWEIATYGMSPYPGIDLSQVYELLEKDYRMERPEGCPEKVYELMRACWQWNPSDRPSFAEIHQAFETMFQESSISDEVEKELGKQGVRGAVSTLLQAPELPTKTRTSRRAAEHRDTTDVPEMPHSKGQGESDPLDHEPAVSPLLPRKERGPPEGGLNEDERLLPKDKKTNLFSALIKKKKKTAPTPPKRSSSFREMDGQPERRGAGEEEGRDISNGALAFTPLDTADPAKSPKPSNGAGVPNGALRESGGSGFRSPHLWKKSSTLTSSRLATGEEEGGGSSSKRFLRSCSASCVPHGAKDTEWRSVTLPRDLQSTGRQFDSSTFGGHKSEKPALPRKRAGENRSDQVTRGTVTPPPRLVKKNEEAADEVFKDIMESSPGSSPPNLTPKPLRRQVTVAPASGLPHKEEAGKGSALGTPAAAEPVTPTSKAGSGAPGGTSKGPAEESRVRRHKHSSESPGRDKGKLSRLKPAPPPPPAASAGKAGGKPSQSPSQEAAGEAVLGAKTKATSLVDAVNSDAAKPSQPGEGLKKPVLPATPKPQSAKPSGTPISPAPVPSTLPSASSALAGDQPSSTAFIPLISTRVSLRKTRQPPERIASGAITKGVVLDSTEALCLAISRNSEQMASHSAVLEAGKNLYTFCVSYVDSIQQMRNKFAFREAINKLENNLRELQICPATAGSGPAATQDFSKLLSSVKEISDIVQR

[9] = biological target: Ribosomal protein S6 kinase alpha-3 (Homo sapiens) (UniProt P51812); experiment: Inhibition of human RSK2 assessed as residual activity at 500 nM in presence of 33P-ATP by filter binding assay relative to control
[10] = biological target: Serine/threonine-protein kinase ULK2 (Homo sapiens) (UniProt Q8IYT8); experiment: Inhibition of human ULK2 (1 to 1036 residues) assessed as residual activity at 500 nM in presence of 33P-ATP by filter binding assay relative to control
[11] = biological target: cAMP-dependent protein kinase catalytic subunit alpha (Homo sapiens) (UniProt P17612); experiment: Inhibition of human PKAalpha (2 to 351 residues) assessed as residual activity at 500 nM in presence of 33P-ATP by filter binding assay relative to control
[12] = test system: Ribosomal protein S6 kinase beta-1 (Homo sapiens), P23443 [T412E]; experiment: Inhibition of human S6K1 T412E mutant (1 to 421 residues) assessed as residual activity at 500 nM in presence of 33P-ATP by filter binding assay relative to control
[13] = biological target: Serine/threonine-protein kinase Sgk1 (Homo sapiens) (UniProt O00141); experiment: Inhibition of human SGK1 (60 to 431 residues) assessed as residual activity at 500 nM in presence of 33P-ATP by filter binding assay relative to control
Serine/threonine-protein kinase Sgk1 (Homo sapiens), sequence (O00141 whole entry, the tested form may be a part): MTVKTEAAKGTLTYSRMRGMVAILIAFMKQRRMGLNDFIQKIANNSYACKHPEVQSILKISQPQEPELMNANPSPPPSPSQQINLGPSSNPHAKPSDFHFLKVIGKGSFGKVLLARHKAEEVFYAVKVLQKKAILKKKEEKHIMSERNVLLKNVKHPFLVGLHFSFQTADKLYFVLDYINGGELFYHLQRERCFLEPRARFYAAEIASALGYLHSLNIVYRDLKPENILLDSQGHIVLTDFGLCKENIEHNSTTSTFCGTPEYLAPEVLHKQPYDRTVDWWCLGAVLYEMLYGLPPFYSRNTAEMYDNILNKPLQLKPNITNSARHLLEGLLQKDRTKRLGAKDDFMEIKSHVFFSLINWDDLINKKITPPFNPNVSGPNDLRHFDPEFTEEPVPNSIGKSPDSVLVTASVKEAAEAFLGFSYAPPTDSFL

[14] = Ratio of EC50 for antiparasitic activity against Cryptosporidium parvum Iowa oocysts infected in human HCT8 cells to IC50 for Cryptosporidium parvum CDPK1; assay type: functional
[15] = biological target: Tau-tubulin kinase 2 (Homo sapiens) (UniProt Q6IQ55); experiment: Inhibition of human TTBK2 (1 to 450 residues) assessed as residual activity at 500 nM in presence of 33P-ATP by filter binding assay relative to control
[16] = biological target: Serine/threonine-protein kinase 3 (Homo sapiens) (UniProt Q13188); experiment: Inhibition of human MST2 (2 to 491 residues) assessed as residual activity at 500 nM in presence of 33P-ATP by filter binding assay relative to control
[17] = biological target: Vascular endothelial growth factor receptor 2 (Homo sapiens) (UniProt P35968); experiment: Inhibition of VEGFR2 (unknown origin) assessed as residual activity at 500 nM relative to control
[18] = biological target: Dual specificity protein kinase CLK2 (Homo sapiens) (UniProt P49760); experiment: Inhibition of human CLK2 (138 to 499 residues) assessed as residual activity at 500 nM in presence of 33P-ATP by filter binding assay relative to control
[19] = biological target: Ephrin type-B receptor 1 (Homo sapiens) (UniProt P54762); experiment: Inhibition of human EPHB1 (565 to 984 residues) assessed as residual activity at 500 nM in presence of 33P-ATP by filter binding assay relative to control
Ephrin type-B receptor 1 (Homo sapiens), sequence (P54762 whole entry, the tested form may be a part): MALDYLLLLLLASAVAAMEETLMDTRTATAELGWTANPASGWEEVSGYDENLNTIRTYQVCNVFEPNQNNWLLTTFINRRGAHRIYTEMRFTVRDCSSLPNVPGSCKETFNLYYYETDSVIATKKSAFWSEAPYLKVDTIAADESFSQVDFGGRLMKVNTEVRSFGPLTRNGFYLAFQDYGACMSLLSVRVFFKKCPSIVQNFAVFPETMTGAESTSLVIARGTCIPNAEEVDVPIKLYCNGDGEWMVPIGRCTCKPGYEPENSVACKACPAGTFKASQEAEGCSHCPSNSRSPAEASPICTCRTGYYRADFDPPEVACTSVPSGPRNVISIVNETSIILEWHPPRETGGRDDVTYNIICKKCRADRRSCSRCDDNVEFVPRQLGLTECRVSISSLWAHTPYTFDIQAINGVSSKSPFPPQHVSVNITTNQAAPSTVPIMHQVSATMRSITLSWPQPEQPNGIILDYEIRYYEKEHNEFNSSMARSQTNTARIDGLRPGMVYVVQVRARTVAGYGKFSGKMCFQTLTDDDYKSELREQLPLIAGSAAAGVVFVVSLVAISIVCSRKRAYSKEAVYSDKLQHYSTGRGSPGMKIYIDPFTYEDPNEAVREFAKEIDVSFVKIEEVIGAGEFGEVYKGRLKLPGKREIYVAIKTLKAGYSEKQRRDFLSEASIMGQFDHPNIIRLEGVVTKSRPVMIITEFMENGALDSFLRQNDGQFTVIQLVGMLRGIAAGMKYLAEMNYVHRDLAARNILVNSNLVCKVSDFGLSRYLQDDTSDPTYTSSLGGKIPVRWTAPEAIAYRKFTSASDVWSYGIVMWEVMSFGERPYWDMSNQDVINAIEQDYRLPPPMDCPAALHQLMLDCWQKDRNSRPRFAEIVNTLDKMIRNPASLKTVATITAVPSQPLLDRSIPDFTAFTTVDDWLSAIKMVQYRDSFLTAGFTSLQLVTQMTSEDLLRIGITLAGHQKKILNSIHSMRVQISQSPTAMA

[20] = biological target: Eukaryotic elongation factor 2 kinase (Homo sapiens) (UniProt O00418); experiment: Inhibition of human EF2K (2 to 725 residues) assessed as residual activity at 500 nM in presence of 33P-ATP by filter binding assay relative to control
Eukaryotic elongation factor 2 kinase (Homo sapiens), sequence (O00418 whole entry, the tested form may be a part): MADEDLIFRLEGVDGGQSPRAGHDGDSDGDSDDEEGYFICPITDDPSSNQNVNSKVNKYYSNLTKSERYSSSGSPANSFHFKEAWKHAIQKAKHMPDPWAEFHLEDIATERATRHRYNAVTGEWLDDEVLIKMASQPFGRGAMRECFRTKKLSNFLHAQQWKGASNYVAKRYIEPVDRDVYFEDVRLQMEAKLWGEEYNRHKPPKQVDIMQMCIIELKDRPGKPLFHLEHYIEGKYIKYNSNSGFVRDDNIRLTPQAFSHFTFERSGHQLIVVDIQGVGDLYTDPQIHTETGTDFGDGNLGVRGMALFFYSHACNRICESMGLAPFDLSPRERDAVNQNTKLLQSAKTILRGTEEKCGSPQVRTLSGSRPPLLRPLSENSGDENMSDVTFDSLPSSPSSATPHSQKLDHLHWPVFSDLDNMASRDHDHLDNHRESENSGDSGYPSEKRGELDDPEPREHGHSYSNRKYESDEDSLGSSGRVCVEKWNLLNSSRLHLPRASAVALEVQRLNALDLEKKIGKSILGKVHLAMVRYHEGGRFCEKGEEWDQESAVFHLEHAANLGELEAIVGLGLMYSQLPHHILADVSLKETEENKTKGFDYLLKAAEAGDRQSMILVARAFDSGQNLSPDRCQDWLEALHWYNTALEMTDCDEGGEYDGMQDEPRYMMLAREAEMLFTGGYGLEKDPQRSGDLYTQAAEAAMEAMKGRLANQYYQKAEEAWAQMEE

[21] = Inhibition of Cryptosporidium parvum CDPK1 using PLARTLSVAGLPGKK peptide as substrate by NADH coupled LDH-PK ATPase assay
Method in brief: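 NADH-coupled LDH-PK ATPase read-out with 1.2 nM recombinant CpCDPK1, 0.25 mM ATP, 0.1 mM Syntide 2.0 peptide and 2 mM CaCl2. Inhibitors were made as 10 mM DMSO stocks and tested in 2-fold serial dilutions. IC50 is the average of triplicate experiments.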

[22] = biological target: Ribosomal protein S6 kinase alpha-5 (Homo sapiens) (UniProt O75582); experiment: Inhibition of human MSK1 (2 to 802 residues) assessed as residual activity at 500 nM in presence of 33P-ATP by filter binding assay relative to control
[23] = biological target: serine/threonine-protein kinase D1 (Homo sapiens) (UniProt Q15139); experiment: Inhibition of human PKD1 (2 to 912 residues) at 500 nM in presence of 33P-ATP by filter binding assay relative to control
[24] = biological target: Receptor-interacting serine/threonine-protein kinase 2 (Homo sapiens) (UniProt O43353); experiment: Inhibition of human RIPK2 (2 to 311 residues) assessed as residual activity at 500 nM in presence of 33P-ATP by filter binding assay relative to control
Receptor-interacting serine/threonine-protein kinase 2 (Homo sapiens), sequence (O43353 whole entry, the tested form may be a part): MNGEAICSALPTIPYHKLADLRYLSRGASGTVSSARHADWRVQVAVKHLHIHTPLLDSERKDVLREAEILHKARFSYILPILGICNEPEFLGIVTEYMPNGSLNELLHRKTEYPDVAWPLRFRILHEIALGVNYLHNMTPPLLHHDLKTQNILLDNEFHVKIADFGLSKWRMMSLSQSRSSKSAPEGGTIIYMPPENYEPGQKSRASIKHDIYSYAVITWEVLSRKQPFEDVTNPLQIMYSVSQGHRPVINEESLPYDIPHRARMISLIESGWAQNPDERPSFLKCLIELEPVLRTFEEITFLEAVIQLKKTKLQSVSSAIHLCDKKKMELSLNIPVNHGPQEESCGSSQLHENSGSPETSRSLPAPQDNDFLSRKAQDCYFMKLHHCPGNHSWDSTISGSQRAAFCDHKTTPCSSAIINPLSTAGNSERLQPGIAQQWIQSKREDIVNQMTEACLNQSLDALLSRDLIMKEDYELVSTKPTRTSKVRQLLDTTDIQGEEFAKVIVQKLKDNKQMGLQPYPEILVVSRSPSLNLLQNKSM

[25] = biological target: 3-phosphoinositide-dependent protein kinase 1 (Homo sapiens) (UniProt O15530); experiment: Inhibition of human PDK1 (52 to 556 residues) assessed as residual activity at 500 nM in presence of 33P-ATP by filter binding assay relative to control
[26] = biological target: Glycogen synthase kinase-3 beta (Homo sapiens) (UniProt P49841); experiment: Inhibition of human GSK3beta (2 to 420 residues) assessed as residual activity at 500 nM in presence of 33P-ATP by filter binding assay relative to control
Glycogen synthase kinase-3 beta (Homo sapiens), sequence (P49841 whole entry, looked up, the tested form may be a part): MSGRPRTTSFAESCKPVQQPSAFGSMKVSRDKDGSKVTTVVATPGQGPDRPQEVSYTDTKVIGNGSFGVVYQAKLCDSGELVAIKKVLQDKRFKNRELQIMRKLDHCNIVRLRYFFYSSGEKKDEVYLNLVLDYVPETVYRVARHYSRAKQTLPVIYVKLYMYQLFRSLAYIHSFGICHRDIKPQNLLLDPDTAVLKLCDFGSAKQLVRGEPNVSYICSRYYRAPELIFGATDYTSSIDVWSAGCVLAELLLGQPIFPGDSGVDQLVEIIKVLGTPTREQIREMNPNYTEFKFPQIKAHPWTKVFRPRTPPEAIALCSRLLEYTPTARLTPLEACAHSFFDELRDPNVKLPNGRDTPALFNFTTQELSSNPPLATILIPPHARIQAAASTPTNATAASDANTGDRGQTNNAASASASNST

Question: Which Activity [1] does the source give for Cc1cccc(-c2nc(N)sc2-c2ccc3ncccc3n2)c1 here?
Answer: The Activity was 107%.

Question: And the Activity [2]?
Answer: The Activity was 89%.

Question: And the IC50 [3]?
Answer: Its IC50 is 0.2 nM.

Question: And the Activity [4]?
Answer: The Activity was 134%.

Question: And the Activity [5]?
Answer: Its Activity is 95%.

Question: What about the Activity [6] of the same compound?
Answer: Its Activity is 124%.

Question: What about the Activity [7] of the same compound?
Answer: The Activity was 121%.

Question: What about the Activity [8] of the same compound?
Answer: Its Activity is 81%.

Question: What about the Activity [9] of the same compound?
Answer: The Activity was 100%.

Question: What about the Activity [10] of the same compound?
Answer: Its Activity is 118%.

Question: What about the Activity [11] of the same compound?
Answer: Its Activity is 115%.

Question: What about the Activity [12] of the same compound?
Answer: The Activity was 136%.

Question: And the Activity [13]?
Answer: Its Activity is 124%.

Question: What about the Ratio [14] of the same compound?
Answer: Its Ratio is 14.

Question: What about the Activity [15] of the same compound?
Answer: The Activity was 125%.

Question: And the Activity [16]?
Answer: Its Activity is 109%.

Question: And the Activity [17]?
Answer: Its Activity is 41%.

Question: And the Activity [18]?
Answer: The Activity was 76%.

Question: What about the Activity [19] of the same compound?
Answer: The Activity was 110%.

Question: What about the Activity [20] of the same compound?
Answer: The Activity was 115%.

Question: What about the IC50 [21] of the same compound?
Answer: The IC50 was 190 nM.

Question: What about the Activity [22] of the same compound?
Answer: Its Activity is 115%.

Question: What about the inhibition [23] of the same compound?
Answer: Its inhibition is 91%.

Question: And the Activity [24]?
Answer: Its Activity is 30%.

Question: What about the Activity [25] of the same compound?
Answer: The Activity was 118%.

Question: And the Activity [26]?
Answer: The Activity was 112%.
